Values after ≈ are worked out from the molar mass of the structure shown.
How the values were obtained:
Assay type in all cases: functional
[1] = tested on: Streptococcus pneumoniae; experiment: Antibacterial activity against Streptococcus pneumoniae by agar microdilution method
Method in brief: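 MIC read by agar microdilution following NCCLS standard M7-A6 (2003), against a panel of 3 Streptococcus pneumoniae clinical isolates. Values in µg/mL, given as a range where the isolates differed.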

[2] = tested on: Staphylococcus aureus; experiment: Antibacterial activity against methicillin-susceptible Staphylococcus aureus by agar microdilution method
Method in brief: (§1)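 MIC by agar microdilution following NCCLS standard M7-A6 (2003), tested against clinical isolates: MRSA n = 6, MRSE n = 5, MSSA n = 5, MSSE n = 5; values given as a single MIC or a range across isolates.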

[3] = tested on: Staphylococcus epidermidis; experiment: Antibacterial activity against methicillin-susceptible Staphylococcus epidermidis by agar microdilution method; method in brief: as §1
[4] = tested on: Staphylococcus aureus; experiment: Antibacterial activity against methicillin-resistant Staphylococcus aureus by agar microdilution method; method in brief: as §1
[5] = tested on: Staphylococcus epidermidis; experiment: Antibacterial activity against methicillin-resistant Staphylococcus epidermidis by agar microdilution method; method in brief: as §1
[6] = tested on: Staphylococcus aureus; experiment: Ratio of Linezolid MIC to compound MIC for methicillin-susceptible Staphylococcus aureus
[7] = tested on: Streptococcus pneumoniae; experiment: Ratio of Linezolid MIC to compound MIC for Streptococcus pneumoniae
[8] = tested on: Staphylococcus epidermidis; experiment: Ratio of Linezolid MIC to compound MIC for methicillin-susceptible Staphylococcus epidermidis

Work on `C=C[C@]1(C)C[C@@H](OC(=O)N2Cc3ccc(NC(=O)[C@@H]4CCCN4)cc3C2=O)[C@]2(C)[C@H](C)CC[C@]3(CCC(=O)[C@H]32)[C@@H](C)[C@@H]1O.Cl` yielded an MIC [1] of 0.5 µg/mL, an MIC [2] of 0.25 µg/mL and an MIC [3] of 0.25 µg/mL. The MIC [4] was 0.25 µg/mL, the MIC [5] was 0.25 µg/mL and the Ratio [6] was 4. It also gave a Ratio [7] of 4 and a Ratio [8] of 4.
For `C=C[C@]1(C)C[C@@H](OC(=O)N2Cc3ccc(F)cc3C2=O)[C@]2(C)[C@H](C)CC[C@]3(CCC(=O)[C@H]32)[C@@H](C)[C@@H]1O`, the MIC [1] was 0.125 µg/mL (≈ 0.251 µM), the MIC [2] was 0.125 µg/mL (≈ 0.251 µM) and the MIC [3] was 0.125 µg/mL (≈ 0.251 µM). It also gave an MIC [4] of 0.125 µg/mL (≈ 0.251 µM), an MIC [5] of 0.125 µg/mL (≈ 0.251 µM) and a Ratio [6] of 4. It also gave a Ratio [7] of 4 and a Ratio [8] of 4.
`C=C[C@]1(C)C[C@@H](OC(=O)N2Cc3cc(N4CCN(C)CC4)ccc3C2=O)[C@]2(C)[C@H](C)CC[C@]3(CCC(=O)[C@H]32)[C@@H](C)[C@@H]1O` showed an MIC [1] of 0.25 µg/mL (≈ 0.433 µM), an MIC [2] of 0.125 µg/mL (≈ 0.216 µM) and an MIC [3] of 0.125 µg/mL (≈ 0.216 µM). The MIC [4] was 0.125 µg/mL (≈ 0.216 µM), the MIC [5] was 0.125 µg/mL (≈ 0.216 µM) and the Ratio [6] was 4. The Ratio [7] was 4 and the Ratio [8] was 4.
Work on `C=C[C@]1(C)C[C@@H](OC(=O)N2Cc3cc(N)ccc3C2=O)[C@]2(C)[C@H](C)CC[C@]3(CCC(=O)[C@H]32)[C@@H](C)[C@@H]1O` yielded an MIC [1] of 0.125 µg/mL (≈ 0.253 µM), an MIC [2] of 0.125 µg/mL (≈ 0.253 µM) and an MIC [3] of 0.125 µg/mL (≈ 0.253 µM). For the same compound, the MIC [4] was 0.125 µg/mL (≈ 0.253 µM), the MIC [5] was 0.125 µg/mL (≈ 0.253 µM) and the Ratio [6] was 4. It also gave a Ratio [7] of 4 and a Ratio [8] of 4.
For `C=C[C@]1(C)C[C@@H](OC(=O)N2CCc3cc(OC)c([N+](=O)[O-])cc3C2=O)[C@]2(C)[C@H](C)CC[C@]3(CCC(=O)[C@H]32)[C@@H](C)[C@@H]1O`, the MIC [1] was 0.25 µg/mL (≈ 0.44 µM), the MIC [2] was 0.125 µg/mL (≈ 0.22 µM) and the MIC [3] was 0.25 µg/mL (≈ 0.44 µM). The MIC [4] was 0.25 µg/mL (≈ 0.44 µM), the MIC [5] was 0.25 µg/mL (≈ 0.44 µM) and the Ratio [6] was 4. The Ratio [7] was 4 and the Ratio [8] was 4.
